{"source": "paper PMC12177174", "about": "(iScience, 2025)", "assay_type_in_all_cases": "in vivo, homo sapiens", "key": {"Phase 1 Part 2": {"assay": "Phase 1 Part 2", "procedure,_shortened": "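Healthy adults got test compound (5, 15 or 20 mg) or placebo once daily on day 1 and days 3–16. The first cohort had 6 active and 2 placebo; later cohorts had 8 active and 3 placebo, each starting with a 2:1 sentinel group. Participants were discharged day 19, with follow-up 6 ± 1 and 29 ± 2 days after the last dose. Events were graded by CTCAE, with investigator-assessed relatedness. Placebo was pooled.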"}, "osteocalcin": {"system": "osteocalcin", "assay": "Serum bone turnover biomarker osteocalcin", "procedure,_shortened": "(§1)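 Participants got test compound (5, 15 or 20 mg) or placebo once daily on day 1 and days 3–16. Serum was drawn at screening and pre-dose on days 1, 5, 7, 12 and 16, and on days 22 (±1) and 45 (±2), at the same time as baseline. CTX-1, P1NP and osteocalcin were measured by electrochemiluminescence immunoassay and BSAP by sandwich ELISA. Results are percent change from baseline versus pooled placebo.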"}, "[1]": {"assay": "Pharmacokinetics Part 2, once daily oral dosing, plasma and urine", "procedure,_shortened": "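Oral test compound or placebo was given once each morning at 5, 15 or 20 mg on day 1 and days 3–16. Plasma was sampled over 48 h after the day 1 dose and after the day 16 dose, with troughs pre-dose on days 4, 5, 6, 9 and 12. Urine was collected in intervals on days 1 and 16. Quantitation was by LC-MS/MS after protein precipitation.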"}, "AXIN2 mRNA [2]": {"system": "AXIN2 mRNA", "assay": "Target engagement: AXIN2 mRNA", "settings": "hair follicle", "procedure,_shortened": "(§2)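 Hair follicles (2 mm micropunch) and skin biopsies (4 mm) were taken from the lower back of the head on day −1 and on day 16, 8 ± 2 h after the last of 14 consecutive once-daily doses. AXIN2 mRNA was measured by qRT-PCR and normalized to the geometric mean of HPRT1, IPO8 and POLR2A. Fold change from baseline was calculated by 2^−ΔΔCt, versus 8 pooled placebo participants.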"}, "BSAP": {"system": "BSAP", "assay": "Serum bone turnover biomarker BSAP", "procedure,_shortened": "as §1"}, "AXIN2 mRNA [3]": {"system": "AXIN2 mRNA", "assay": "Target engagement: AXIN2 mRNA", "settings": "skin", "procedure,_shortened": "as §2"}, "[4]": {"assay": "Pharmacokinetics Part 1, single oral dose, plasma and urine", "procedure,_shortened": "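Healthy adults (men and women of non-child-bearing potential) got one oral dose of test compound (7, 20 or 40 mg; 6 per cohort) or placebo. Plasma was sampled pre-dose, at 15 and 30 min, and at 1–48 h (72 h at 40 mg only). Urine was collected over 0–72 h intervals. Analysis was LC-MS/MS after protein precipitation (plasma 1.00–6000 nmol/L). t½ = ln(2)/λz. Dose proportionality was assessed graphically and by power model.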"}, "[5]": {"settings": "all dose levels, after 14 consecutive days of dosing"}}, "note": "Where “and” joins values, the source holds several entries; their conditions need not be identical. Equal entries are not always repeated.", "data": [{"compound": "Cc1cc(-c2nccc3c2ccn3CC(=O)Nc2ccc(-c3cnccn3)cn2)ccn1", "note": "[AZD5055]", "values": [{"measurement": "Any TEAE leading to discontinuation of IMP", "setting": "Phase 1 Part 2; Part 2, 15 mg QD, N=9", "result": "1 n (%)"}, {"measurement": "Any TEAE possibly related to the IMP (as assessed by investigator)", "setting": "Phase 1 Part 2; Part 2 MAD pooled, N=26", "result": "7 (26.9%) n (%)"}, {"measurement": "Abdominal pain upper", "setting": "Phase 1 Part 2; Part 2 MAD pooled, n=26", "result": "0 n (%)"}, {"measurement": "Application site scab", "setting": "Phase 1 Part 2; Part 2 MAD pooled, n=26", "result": "0 n (%)"}, {"measurement": "Breath odor", "setting": "Phase 1 Part 2; Part 2 MAD pooled, n=26", "result": "1 (3.8) n (%)"}, {"measurement": "Cardiac disorders", "setting": "Phase 1 Part 2; Part 2 MAD pooled, n=26", "result": "2 (7.7) n (%)"}, {"measurement": "Coronavirus infection", "setting": "Phase 1 Part 2; Part 2 MAD pooled, n=26", "result": "1 (3.8) n (%)"}, {"measurement": "Cough", "setting": "Phase 1 Part 2; Part 2 MAD pooled, n=26", "result": "0 n (%)"}, {"measurement": "Dermatitis contact", "setting": "Phase 1 Part 2; Part 2 MAD pooled, n=26", "result": "0 n (%)"}, {"measurement": "Dizziness", "setting": "Phase 1 Part 2; Part 2 MAD pooled, n=26", "result": "0 n (%)"}, {"measurement": "Dysgeusia", "setting": "Phase 1 Part 2; Part 2 MAD pooled, n=26", "result": "2 n (%) and 2 (7.7) n (%)"}, {"measurement": "Epistaxis", "setting": "Phase 1 Part 2; Part 2 MAD pooled, n=26", "result": "1 (3.8) n (%)"}, {"measurement": "Erythema", "setting": "Phase 1 Part 2; Part 2 MAD pooled, n=26", "result": "1 (3.8) n (%)"}, {"measurement": "Eye disorders", "setting": "Phase 1 Part 2; Part 2 MAD pooled, n=26", "result": "2 (7.7) n (%)"}, {"measurement": "Folliculitis", "setting": "Phase 1 Part 2; Part 2 MAD pooled, n=26", "result": "1 (3.8) n (%)"}, {"measurement": "Gastrointestinal disorders", "setting": "Phase 1 Part 2; Part 2 MAD pooled, n=26", "result": "1 (3.8) n (%)"}, {"measurement": "General disorders and administration site conditions", "setting": "Phase 1 Part 2; Part 2 MAD pooled, n=26", "result": "11 (42.3) n (%)"}, {"measurement": "Headache", "setting": "Phase 1 Part 2; Part 2 MAD pooled, n=26", "result": "5 (19.2) n (%)"}, {"measurement": "Infections and infestations", "setting": "Phase 1 Part 2; Part 2 MAD pooled, n=26", "result": "2 (7.7) n (%)"}, {"measurement": "Injury, poisoning and procedural complications", "setting": "Phase 1 Part 2; Part 2 MAD pooled, n=26", "result": "5 (19.2) n (%)"}, {"measurement": "Limb injury", "setting": "Phase 1 Part 2; Part 2 MAD pooled, n=26", "result": "1 (3.8) n (%)"}, {"measurement": "Medical device site dermatitis", "setting": "Phase 1 Part 2; Part 2 MAD pooled, n=26", "result": "11 (42.3) n (%)"}, {"measurement": "Nasal discomfort", "setting": "Phase 1 Part 2; Part 2 MAD pooled, n=26", "result": "1 (3.8) n (%)"}, {"measurement": "Nausea", "setting": "Phase 1 Part 2; Part 2 MAD pooled, n=26", "result": "0 n (%)"}, {"measurement": "Nervous system disorders", "setting": "Phase 1 Part 2; Part 2 MAD pooled, n=26", "result": "7 (26.9) n (%)"}, {"measurement": "Participants with ≥1 TEAE", "setting": "Phase 1 Part 2; Part 2 MAD pooled, n=26", "result": "21 (80.8%) n (%) and 21 (80.8) n (%)"}, {"measurement": "Participants with ≥1 TEAE of grade 1 severity", "setting": "Phase 1 Part 2; Part 2 MAD pooled, n=26", "result": "16 (61.5%) n (%) and 16 (61.5) n (%)"}, {"measurement": "Participants with ≥1 TEAE of grade 2 severity", "setting": "Phase 1 Part 2; Part 2 MAD pooled, n=26", "result": "5 (19.2%) n (%) and 5 (19.2) n (%)"}, {"measurement": "Participants with ≥1 TEAE of grade 3 severity", "setting": "Phase 1 Part 2; Part 2 MAD pooled, n=26", "result": "0 n (%)"}, {"measurement": "Participants with ≥1 TESAE", "setting": "Phase 1 Part 2; Part 2 MAD pooled, n=26", "result": "0 n (%)"}, {"measurement": "Photophobia", "setting": "Phase 1 Part 2; Part 2 MAD pooled, n=26", "result": "1 (3.8) n (%)"}, {"measurement": "Post procedural erythema", "setting": "Phase 1 Part 2; Part 2 MAD pooled, n=26", "result": "1 (3.8) n (%)"}, {"measurement": "Post procedural inflammation", "setting": "Phase 1 Part 2; Part 2 MAD pooled, n=26", "result": "1 (3.8) n (%)"}, {"measurement": "Procedural pain", "setting": "Phase 1 Part 2; Part 2 MAD pooled, n=26", "result": "2 (7.7) n (%)"}, {"measurement": "Respiratory, thoracic and mediastinal disorders", "setting": "Phase 1 Part 2; Part 2 MAD pooled, n=26", "result": "2 (7.7) n (%)"}, {"measurement": "Sensation of foreign body", "setting": "Phase 1 Part 2; Part 2 MAD pooled, n=26", "result": "1 (3.8) n (%)"}, {"measurement": "Skin abrasion", "setting": "Phase 1 Part 2; Part 2 MAD pooled, n=26", "result": "1 (3.8) n (%)"}, {"measurement": "Skin and subcutaneous tissue disorders", "setting": "Phase 1 Part 2; Part 2 MAD pooled, n=26", "result": "1 (3.8) n (%)"}, {"measurement": "Suture rupture", "setting": "Phase 1 Part 2; Part 2 MAD pooled, n=26", "result": "0 n (%)"}, {"measurement": "Ventricular tachycardia", "setting": "Phase 1 Part 2; Part 2 MAD pooled, n=26", "result": "2 (7.7) n (%)"}, {"measurement": "Vessel puncture site haematoma", "setting": "Phase 1 Part 2; Part 2 MAD pooled, n=26", "result": "0 n (%)"}, {"measurement": "Vision blurred", "setting": "Phase 1 Part 2; Part 2 MAD pooled, n=26", "result": "1 (3.8) n (%)"}, {"measurement": "Vomiting", "setting": "Phase 1 Part 2; Part 2 MAD pooled, n=26", "result": "0 n (%)"}, {"measurement": "Wheezing", "setting": "Phase 1 Part 2; Part 2 MAD pooled, n=26", "result": "0 n (%)"}, {"measurement": "serum osteocalcin levels", "setting": "osteocalcin; 15 and 20 mg doses", "result": "reductions"}, {"measurement": "serum osteocalcin levels vs placebo", "setting": "osteocalcin; lower doses", "result": "comparable to those in the placebo group"}, {"measurement": "Dose proportionality of systemic exposure", "setting": "[1]; after 14 consecutive days of once daily treatment, 5-20 mg", "result": "increased in a dose-proportional manner"}, {"measurement": "mean terminal half-life", "setting": "[1]; following repeated once daily dosing", "result": "12 to 17", "unit": "h"}, {"measurement": "AZD5055 dose excreted unchanged in urine", "setting": "[1]; in vivo", "result": "Approximately 3%"}, {"measurement": "mean renal clearance", "setting": "[1]; in vivo", "result": "0.2 to 0.3", "unit": "L/h"}, {"measurement": "Steady state conditions in plasma reached", "setting": "[1]; once daily dosing", "result": "≤ 5", "unit": "doses"}, {"measurement": "accumulation ratio", "setting": "[1]; once daily dosing", "result": "≤ 2"}, {"measurement": "reduction of median AXIN2 mRNA levels", "setting": "AXIN2 mRNA [2]; 15 and 20 mg cohorts", "result": "50%–60%"}, {"measurement": "AXIN2 mRNA expression vs placebo-treated participants", "setting": "AXIN2 mRNA [2]; [5]", "result": "significantly reduced from baseline"}, {"measurement": "serum BSAP levels", "setting": "BSAP; 20 mg dose", "result": "reductions"}, {"measurement": "serum BSAP levels vs placebo", "setting": "BSAP; lower doses", "result": "comparable to those in the placebo group"}, {"measurement": "reduction of median AXIN2 mRNA levels", "setting": "AXIN2 mRNA [3]; 15 and 20 mg cohorts", "result": "50%–60%"}, {"measurement": "AXIN2 mRNA expression vs placebo-treated participants", "setting": "AXIN2 mRNA [3]; [5]", "result": "significantly reduced from baseline"}, {"measurement": "mean terminal elimination half-life", "setting": "[4]; after a single dose, across dose cohorts", "result": "10 to 11", "unit": "h"}, {"measurement": "median time to maximum plasma concentration (tmax)", "setting": "[4]; oral, across dose cohorts", "result": "1 to 1.5", "unit": "h"}, {"measurement": "Dose proportionality (power-model approach)", "setting": "[4]; single doses 7-40 mg", "result": "behaves dose-proportionally"}]}]}
